Source: PubChem
TRPC6 activator: activates the mouse TRPC6 cation channel; HEK293-TRPC6 membrane potential dye fluorescence; hits give high values; B-score at 10 µM; 310,000 compounds, 0.13% hits;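 active = B-score of the integrated fluorescence ratio above library mean plus 3 SD, and starting fluorescence ratio within library mean plus 5 SD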;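 note: higher score means more depolarization so channel activation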
TRPC4 block: TRPC4 (mouse) channel inhibition; Q9QUQ5; B-score at 10 µM; HEK293 TRPC4beta/mu-opioid, DAMGO-evoked Fluo4 calcium flux; hits give low values; 300,000 compounds, 0.39% hits;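 active = B-score over 3 SD under the library average, no early fluorescence shift, positive overall ratio signal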
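Assay system: TRPC4beta/mu-opioid receptor HEK293 cell line; compound dosing: single concentration per test compound; detection: Fluo4 Ca2+ flux fluorescence; evaluation: per-well B score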
DSG3 Ab inh: inhibitors of pemphigus antibody binding to human desmoglein-3; DSG3-coupled beads, scFv-anti-DSG3-GFP binding, flow cytometry; hits give low values; binding (percent of control), % at 10 µM; 310,000 compounds, 0.48% hits; AID 588358;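 active = binding more than 3 SD below its plate's average and above zero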;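 note: hits lower antibody fragment binding to DSG3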
Target sequence (P32926 whole entry, looked up, the tested form may be a part): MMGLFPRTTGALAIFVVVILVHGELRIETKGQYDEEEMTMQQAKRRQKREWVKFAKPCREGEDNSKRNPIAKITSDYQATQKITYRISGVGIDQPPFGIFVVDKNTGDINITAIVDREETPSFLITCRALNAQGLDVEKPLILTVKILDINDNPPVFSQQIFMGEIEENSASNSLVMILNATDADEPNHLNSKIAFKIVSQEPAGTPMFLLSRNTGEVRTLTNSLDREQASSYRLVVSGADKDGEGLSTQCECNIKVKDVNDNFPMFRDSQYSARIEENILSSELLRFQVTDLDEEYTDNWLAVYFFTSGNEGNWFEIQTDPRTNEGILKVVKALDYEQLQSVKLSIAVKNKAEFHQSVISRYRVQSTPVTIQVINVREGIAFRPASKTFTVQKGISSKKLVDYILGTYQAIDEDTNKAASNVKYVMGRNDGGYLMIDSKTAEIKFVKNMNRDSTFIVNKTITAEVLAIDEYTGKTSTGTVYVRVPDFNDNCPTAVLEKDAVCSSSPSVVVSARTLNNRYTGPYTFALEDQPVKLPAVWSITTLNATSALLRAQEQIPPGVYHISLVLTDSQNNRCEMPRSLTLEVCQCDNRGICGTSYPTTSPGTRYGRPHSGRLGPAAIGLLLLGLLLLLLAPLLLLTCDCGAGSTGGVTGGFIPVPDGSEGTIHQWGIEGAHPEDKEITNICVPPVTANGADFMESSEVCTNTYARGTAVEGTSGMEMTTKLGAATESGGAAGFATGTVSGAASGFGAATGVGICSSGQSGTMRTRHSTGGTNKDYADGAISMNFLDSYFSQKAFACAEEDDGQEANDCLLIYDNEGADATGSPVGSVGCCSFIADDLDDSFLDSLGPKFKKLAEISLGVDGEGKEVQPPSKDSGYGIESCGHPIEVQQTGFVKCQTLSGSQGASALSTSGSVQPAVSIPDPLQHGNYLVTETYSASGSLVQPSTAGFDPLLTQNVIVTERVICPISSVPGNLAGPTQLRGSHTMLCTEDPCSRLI
TRPC4 act: activators of mouse TRPC4 channel. Q9QUQ5. HEK293 TRPC4beta/mu-opioid, Fluo4 calcium fluorescence; hits give high values. B-score at 10 µM. 310,000 compounds, 0.49% hits. AID 2237;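 active = B-score above 5 SD of library B-scores, and initial fluorescence ratio not above library mean plus 5 SD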;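 note: positive B-score marks a calcium rise read as TRPC4 activation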
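Technique: kinetic Fluo4 calcium fluorescence; Test system: TRPC4beta and mu-opioid receptor HEK293 stable cells; Measure: B-scored integrated calcium fluorescence ratio; Benchmarks: low control buffer alone, high control maximal DAMGO; Schedule: 45 min room-temperature Fluo4 loading, 110 s read.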
TRPC6 inh: mouse TRPC6 channel inhibition | Q61143 | HEK293-TRPC6, membrane potential dye, ACh-evoked depolarization; hits give low values | B-score at 10 µM | 310,000 compounds, 1.1% hits;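 active = B-score under library mean minus 3 SD, initial fluorescence not abnormally high, positive integrated signal ratio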;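 note: B-score derived from integrated fluorescence ratio over the kinetic read; more negative B-score means stronger inhibition of depolarization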
TRPC4 PAM: TRPC4 (mouse) allosteric potentiation. 310,000 compounds, 0.42% hits. Q9QUQ5. HEK293 TRPC4beta/mu-opioid, DAMGO EC20, Fluo-4 Ca2+ flux; hits give high values. B-score at 10 µM. AID 2227;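 active = B-score of calcium response area above 5 SD of library B-scores, with initial fluorescence ratio within 5 SD of library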;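 note: B-score of integrated fluorescence ratio over time as area under calcium response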
TRPC4 sel inh 2: second selectivity test of TRPC6 inhibitors: effect on mouse TRPC4; shares compounds with TRPC6 inh; HEK293 TRPC4/MOR, membrane potential dye fluorescence; channel activated by saturating DAMGO dose; inhibition, % at 10 µM; 920 compounds, 42% hits; AID 2776;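 active = compounds whose fluorescence signal differed from control wells by over 3 SD, either direction, in both duplicate plates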
TRPC4 spec: tests whether TRPC6 inhibitors also affect mouse TRPC4. activity change, negative = inhibition, % at 10 µM. AID 2777. 920 compounds, 61% hits. HEK293 TRPC4/mu-opioid, membrane potential fluorescence. shares compounds with TRPC6 inh;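 active = rise or fall in signal beyond 3 SD of buffer-only wells in both replicate plates, either sign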;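 note: integrated kinetic ratio of fluorescence range over baseline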
HEK293 MPD ctr 2-1: second check of TRPC6 inhibitor effects in parental HEK293 cells; shares compounds with TRPC6 inh; parental HEK293 membrane potential dye fluorescence; maximal acetylcholine challenge after compound addition; signal change vs control, % at 10 µM; 920 compounds, 31% hits;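 active = membrane potential signal moving either way by over 3 SD of the maximum-effect control, in both duplicate plates, meaning non-specific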
HEK293 MPD ctr-1: counter-screen for TRPC6 inhibitors: effect in parental HEK293 cells; shares compounds with TRPC6 inh; parental HEK293 membrane potential dye fluorescence; membrane potential signal change, % at 10 µM; 920 compounds, 60% hits; AID 2780;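 active = membrane potential signal shifting up or down by more than 3 SD of buffer-only wells, on both duplicate plates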
HEK293 MPD ctr-2: parental HEK293 nonspecific activity of TRPC6 modulators. shares compounds with TRPC6 inh. membrane potential dye fluorescence. membrane potential signal change, % at 10 µM. 2,400 compounds, 51% hits. AID 488924;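 active = membrane potential signal moves up or down beyond 5 SD from buffer-only wells, on both duplicate plates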
HEK293 MPD ctr 2-2: second counter-screen for TRPC6 modulators: effect in parental HEK293 cells; AID 488926; 2,400 compounds, 14% hits; inhibition, % at 10 µM; membrane potential dye fluorescence; after compound, maximal acetylcholine stimulation; shares compounds with TRPC6 inh;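 active = membrane potential signal drops by more than 5 SD from the mean control signal, in both duplicate plates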;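 note: plate controls were acetylcholine ECmax control wells for no effect and buffer only wells for full effect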
TRPC4/MOR mod: tests whether TRPC6 modulators also affect mouse TRPC4; shares compounds with TRPC6 inh; 2,400 compounds, 69% hits; HEK293 TRPC4/mu-opioid, membrane potential fluorescence; percent change from control (negative = decrease, positive = increase), % at 10 µM; AID 488927;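 active = membrane potential signal moved up or down beyond 5 SD of buffer control wells, in both duplicate plates, actives on both sides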;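 note: plate controls were assay buffer wells for no effect and DAMGO maximal-effect wells for full effect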
TRPC4/MOR inh 2: second check of whether TRPC6 modulators also affect mouse TRPC4 | AID 488928 | 2,400 compounds, 55% hits | shares compounds with TRPC6 inh | inhibition, % at 10 µM | HEK293 TRPC4/mu-opioid, membrane potential dye fluorescence; stimulated with maximal-effect DAMGO;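 active = drop in membrane potential signal beyond 5 SD of the control wells in both duplicate plates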;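 note: TRPC4 counter screen for TRPC6 hits run under conditions tuned for TRPC6 not TRPC4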
TRPC6 block conf: mouse TRPC6 inhibitor confirmation | inhibition, % at 10 µM | HEK293-TRPC6, membrane potential dye, ACh-evoked depolarization | AID 488960 | 3,300 compounds, 43% hits | shares compounds with TRPC6 inh;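 active = fluorescence ratio falls more than 5 SD below the full-stimulation control mean, in both duplicate runs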;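 note: integrated fluorescence ratio of peak minus minimum over baseline after agonist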
TRPC6 act conf: confirmation of mouse TRPC6 activators; HEK293-TRPC6 membrane potential dye fluorescence, FDSS; 2,800 compounds, 11% hits; activation, % at 10 µM; shares compounds with TRPC6 inh;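 active = ratio signal rise beyond 5 SD above unstimulated control wells' mean, seen in both duplicate runs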;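 note: plate controls were buffer EC0 wells for no effect and acetylcholine ECmax response for full effect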
Active calls of the source: *; i = inactive; ? = inconclusive; . = no result shown; ! = a repeat was not active. Only some compounds are listed: those with a hit (about 2.5% of all), similar ones and a draw of the others.

SMILES	TRPC6 activator	TRPC4 block	DSG3 Ab inh	TRPC4 act	TRPC6 inh	TRPC4 PAM	HEK293 MPD ctr-2	HEK293 MPD ctr 2-2	TRPC4/MOR mod	TRPC4/MOR inh 2	TRPC6 block conf	TRPC6 act conf	others
O=C(/C=C/c1ccccc1)C1=C(O)C(=O)N(CCO)C1c1ccccc1[N+](=O)[O-] (configuration not stated)	13*	i	85	i	i	i	120%*	i	16%*	i	i	62%*
CN(C)CCc1cc2c(c3c1ccc1ccccc13)OCO2	i	i	115	i	-5.2*	i	i	i	-10%*	47%*	i	i
COc1ccc(-c2ccc(CO)o2)cc1N	i	i	103	i	i	i	.	.	.	.	.	.
C=CCn1c(=S)sc2c(=O)[nH]cnc21	i	i	104	i	i	i	.	.	.	.	.	.
COC(=O)c1ccc(OCC(O)CN2CCc3cc(OC)c(OC)cc3C2c2ccccc2)cc1 (configuration not stated)	i	i	?	i	i	11*	.	.	.	.	.	.
N#CC(C#N)=C(Nc1ccc(F)cc1)SCc1cccc(Br)c1	i	i	96	i	i	i	.	.	.	.	.	.
Cc1cccc(CSC(Nc2ccc(F)cc2)=C(C#N)C#N)c1	i	i	96	i	-5.2*	i	124%*	i	20%*	48%*	56%*	i
CCCCNCc1cc(Cl)c(OCCC)c(OCC)c1	i	-7*	98	i	i	i	.	.	.	.	.	.
N#CC1=C(SCc2ccccc2)NC(=O)CC1c1ccc(O)cc1 (configuration not stated)	i	i	102	i	i	i	.	.	.	.	.	.
Cn1c(-c2ccc3c(c2)OCO3)cnc1NCc1cccc(Cl)c1	i	i	104	i	-7.9*	i	.	.	.	.	i	i	TRPC4 sel inh 2=46%*;TRPC4 spec=i;HEK293 MPD ctr 2-1=i;HEK293 MPD ctr-1=i
O=C(/C=C/c1ccccc1)Nc1ccc(C(=O)N2CCCCC2)cc1	i	i	104	i	i	i	.	.	.	.	.	.
O=C(Nc1cccc(S(=O)(=O)N2CCCCC2)c1)c1c2c(nc3ccccc13)CCN(Cc1ccccc1)C2	i	i	.	i	-5.3*	i	i	i	i	i	i	i
Cc1ccc(-c2nc3ncccn3c2NC2CCCC2)o1	i	i	98	i	i	i	.	.	.	.	.	.
COc1ccccc1N(CC(=O)NC1CCCCC1)S(C)(=O)=O	i	i	97	i	i	i	.	.	.	.	.	.
CCC(=O)N1CCCc2cc(S(=O)(=O)N3CCN(C4CCCCC4)CC3)ccc21	i	i	97	i	i	i	.	.	.	.	.	.
COc1ccc(C(=O)C(O)C(c2ccc(C)cc2)N2CCOCC2)cc1OC (configuration not stated)	i	i	99	i	i	i	.	.	.	.	.	.
CCOC(=O)N1CCC(N2Cc3cccc(C(=O)Nc4ccc(CC)cc4)c3C2=O)CC1	i	i	.	i	-7.4*	i	.	.	.	.	i	i	TRPC4 sel inh 2=i;TRPC4 spec=i;HEK293 MPD ctr 2-1=i;HEK293 MPD ctr-1=i
CCCCOc1ccc(C(=O)OCC(=O)NC2CCCC2)cc1	i	i	100	i	i	i	.	.	.	.	.	.
Cc1cc(C)c(C(=O)c2ccc(C(=O)NC(C)(C)C)cc2)c(C)c1	i	i	101	i	i	i	.	.	.	.	.	.
CCc1ccc(N2CC(C(=O)Nc3nc4ccc(S(C)(=O)=O)cc4s3)CC2=O)cc1 (configuration not stated)	i	i	112	i	i	i	.	.	.	.	.	.
CCCCCCCC(=O)NN=C1CCN(Cc2ccccc2)CC1	i	i	86	i	i	i	.	.	.	.	.	.
Cc1cc(N2CCOCC2)nc2ccc(NC(=S)NCCC(C)C)cc12	i	i	80	i	i	i	.	.	.	.	.	.
CN(C)CCCN(C(=O)c1ccc(S(=O)(=O)N2CCc3ccccc32)cc1)c1nc2ccc(Cl)cc2s1	i	i	.	i	i	i	.	.	.	.	.	.
Cc1ccc(-c2cnc(NCc3cc4c(cc3[N+](=O)[O-])OCO4)n2C)cc1C	i	i	103	i	i	i	.	.	.	.	.	.
Nc1c2ccccc2nc2ccccc12	i	i	103	i	-10*	i	.	.	.	.	66%*!	i	TRPC4 sel inh 2=43%*;TRPC4 spec=-37%*;HEK293 MPD ctr 2-1=32%*;HEK293 MPD ctr-1=-420%*
CCNCCC(=O)N1c2ccccc2Sc2ccc(C(F)(F)F)cc21	i	i	113	i	-6.1*	i	i	94%*	9.0%*	42%*	84%*	.
O=C(CSc1nc(O)c(Cc2ccccc2)c(=O)[nH]1)Nc1nnc(SCc2ccccc2)s1	20*	i	102	i	i	i	308%*	i	58%*	i	i	142%*
